Non-standard residues stand in square brackets, D forms with d. Residues, ends and D or L forms follow the SMILES beside them.
Test system: Fibroblast
Assay: Multiplex assay against human fibroblast
Type: toxicity, cell-based
Procedure, shortened: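 Cells stained live at seeding with Hoechst33342, BioTracker Green Microtubule Cytoskeleton Dye, MitoTracker Red and Annexin V Alexa Fluor 680 were imaged on a CQ1 microscope at 37°C and 5% CO2 after compound addition. Their classification by CellPathfinder machine-learning gating ran from Hoechst high-intensity objects versus normal cells, to healthy, pyknosed or fragmented nuclei among normal cells, to mitotic or apoptotic among pyknosed cells. Tubulin, mitochondrial-mass and membrane-permeability phenotypes are per cents of healthy-nucleus cells.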

[1] = 12 h, 1 µM, compound concentration 1 uM, replicate 1
[2] = 12 h, 1 µM, compound concentration 1 uM, replicate 2
[3] = 12 h, 10 µM, compound concentration 10 uM, replicate 1
[4] = 12 h, 10 µM, compound concentration 10 uM, replicate 2
[5] = 24 h, 1 µM, compound concentration 1 uM, replicate 1
[6] = 24 h, 1 µM, compound concentration 1 uM, replicate 2
[7] = 24 h, 10 µM, compound concentration 10 uM, replicate 1
[8] = 24 h, 10 µM, compound concentration 10 uM, replicate 2
[9] = 48 h, 1 µM, compound concentration 1 uM, replicate 1
[10] = 48 h, 1 µM, compound concentration 1 uM, replicate 2
[11] = 48 h, 10 µM, compound concentration 10 uM, replicate 1
[12] = 48 h, 10 µM, compound concentration 10 uM, replicate 2

## CCC(=O)OCC(=O)[C@@]1(OC(=O)CC)[C@@H](C)C[C@H]2[C@@H]3CCC4=CC(=O)C=C[C@]4(C)[C@@]3(Cl)[C@@H](O)C[C@@]21C [BECLOMETHASONE DIPROPIONATE]
[1]
  Population Apoptotic (%): 38%
  Population Fragmented Nuclei (%): 13%
  Population Healthy Nuclei (%): 73%
  Population Hoechst High Intensity Objects (%): 3%
  Population Membrane Permeable-Phenotype (%): 1%
  Population Mitochondria Different-Phenotype (%): 2%
  Population Mitotic Cells (%): 61%
  Population Normal (%): 96%
  Population Pyknosed Nuclei (%): 13%
  Population Tubulin-Different-Phenotype (%): 47%
  Total Cell Count: 135
[2]
  Population Apoptotic (%): 42%
  Population Fragmented Nuclei (%): 30%
  Population Healthy Nuclei (%): 40%
  Population Membrane Permeable-Phenotype (%): 5%
  Population Mitochondria Different-Phenotype (%): 10%
  Population Mitotic Cells (%): 57%
  Population Pyknosed Nuclei (%): 30%
  Population Tubulin-Different-Phenotype (%): 63%
  Total Cell Count: 155
[3]
  Population Apoptotic (%): 40%
  Population Fragmented Nuclei (%): 9%
  Population Healthy Nuclei (%): 69%
  Population Hoechst High Intensity Objects (%): 8%
  Population Membrane Permeable-Phenotype (%): 1%
  Population Mitochondria Different-Phenotype (%): 17%
  Population Mitotic Cells (%): 60%
  Population Normal (%): 91%
  Population Pyknosed Nuclei (%): 20%
  Population Tubulin-Different-Phenotype (%): 87%
  Total Cell Count: 157
[4]
  Population Fragmented Nuclei (%): 32%
  Population Healthy Nuclei (%): 42%
  Population Hoechst High Intensity Objects (%): 5%
  Population Membrane Permeable-Phenotype (%): 15%
  Population Mitochondria Different-Phenotype (%): 20%
  Population Mitotic Cells (%): 59%
  Population Normal (%): 94%
  Population Pyknosed Nuclei (%): 24%
  Population Tubulin-Different-Phenotype (%): 94%
  Total Cell Count: 96
[5]
  Population Apoptotic (%): 50%
  Population Fragmented Nuclei (%): 16%
  Population Healthy Nuclei (%): 65%
  Population Hoechst High Intensity Objects (%): 1%
  Population Membrane Permeable-Phenotype (%): 3%
  Population Mitochondria Different-Phenotype (%): 2%
  Population Mitotic Cells (%): 50%
  Population Normal (%): 98%
  Population Pyknosed Nuclei (%): 18%
  Population Tubulin-Different-Phenotype (%): 34%
  Total Cell Count: 134
[6]
  Population Apoptotic (%): 47%
  Population Fragmented Nuclei (%): 30%
  Population Healthy Nuclei (%): 45%
  Population Hoechst High Intensity Objects (%): 6%
  Population Membrane Permeable-Phenotype (%): 7%
  Population Mitochondria Different-Phenotype (%): 7%
  Population Mitotic Cells (%): 52%
  Population Normal (%): 93%
  Population Pyknosed Nuclei (%): 24%
  Population Tubulin-Different-Phenotype (%): 60%
  Total Cell Count: 150
[7]
  Population Apoptotic (%): 40%
  Population Fragmented Nuclei (%): 13%
  Population Healthy Nuclei (%): 66%
  Population Hoechst High Intensity Objects (%): 6%
  Population Membrane Permeable-Phenotype (%): 1%
  Population Mitochondria Different-Phenotype (%): 30%
  Population Mitotic Cells (%): 59%
  Population Normal (%): 93%
  Population Pyknosed Nuclei (%): 19%
  Population Tubulin-Different-Phenotype (%): 86%
  Total Cell Count: 148
[8]
  Population Apoptotic (%): 19%
  Population Fragmented Nuclei (%): 38%
  Population Healthy Nuclei (%): 40%
  Population Membrane Permeable-Phenotype (%): 15%
  Population Mitochondria Different-Phenotype (%): 12%
  Population Mitotic Cells (%): 80%
  Population Pyknosed Nuclei (%): 21%
  Population Tubulin-Different-Phenotype (%): 79%
  Total Cell Count: 104
[9]
  Population Apoptotic (%): 28%
  Population Fragmented Nuclei (%): 13%
  Population Healthy Nuclei (%): 56%
  Population Hoechst High Intensity Objects (%): 3%
  Population Membrane Permeable-Phenotype (%): 1%
  Population Mitochondria Different-Phenotype (%): 15%
  Population Mitotic Cells (%): 71%
  Population Normal (%): 96%
  Population Pyknosed Nuclei (%): 30%
  Population Tubulin-Different-Phenotype (%): 61%
  Total Cell Count: 132
[10]
  Population Apoptotic (%): 52%
  Population Fragmented Nuclei (%): 31%
  Population Healthy Nuclei (%): 41%
  Population Hoechst High Intensity Objects (%): 7%
  Population Membrane Permeable-Phenotype (%): 5%
  Population Mitochondria Different-Phenotype (%): 9%
  Population Mitotic Cells (%): 47%
  Population Normal (%): 92%
  Population Pyknosed Nuclei (%): 27%
  Population Tubulin-Different-Phenotype (%): 54%
  Total Cell Count: 143
[11]
  Population Apoptotic (%): 67%
  Population Fragmented Nuclei (%): 21%
  Population Healthy Nuclei (%): 54%
  Population Hoechst High Intensity Objects (%): 6%
  Population Membrane Permeable-Phenotype (%): 0%
  Population Mitochondria Different-Phenotype (%): 47%
  Population Mitotic Cells (%): 32%
  Population Normal (%): 93%
  Population Pyknosed Nuclei (%): 24%
  Population Tubulin-Different-Phenotype (%): 76%
  Total Cell Count: 162
[12]
  Population Apoptotic (%): 37%
  Population Fragmented Nuclei (%): 33%
  Population Healthy Nuclei (%): 33%
  Population Hoechst High Intensity Objects (%): 3%
  Population Membrane Permeable-Phenotype (%): 18%
  Population Mitochondria Different-Phenotype (%): 15%
  Population Mitotic Cells (%): 62%
  Population Normal (%): 96%
  Population Pyknosed Nuclei (%): 33%
  Population Tubulin-Different-Phenotype (%): 84%
  Total Cell Count: 99

## CC(C)C[C@@H]1NC(=O)[C@@H](C(C)C)NC(=O)[C@@H]2CCCN2C(=O)[C@@H](CC(=O)O)NC(=O)[C@@H](Cc2c[nH]c3ccccc23)NC1=O [BQ-123] (cyclo(L[dW][dD]P[dV]))
[1]
  Population Apoptotic (%): 57%
  Population Fragmented Nuclei (%): 18%
  Population Healthy Nuclei (%): 68%
  Population Hoechst High Intensity Objects (%): 0%
  Population Membrane Permeable-Phenotype (%): 1%
  Population Mitochondria Different-Phenotype (%): 11%
  Population Mitotic Cells (%): 42%
  Population Normal (%): 100%
  Population Pyknosed Nuclei (%): 13%
  Population Tubulin-Different-Phenotype (%): 31%
  Total Cell Count: 105
[2]
  Population Apoptotic (%): 21%
  Population Fragmented Nuclei (%): 22%
  Population Healthy Nuclei (%): 58%
  Population Hoechst High Intensity Objects (%): 3%
  Population Membrane Permeable-Phenotype (%): 5%
  Population Mitochondria Different-Phenotype (%): 2%
  Population Mitotic Cells (%): 78%
  Population Normal (%): 96%
  Population Pyknosed Nuclei (%): 18%
  Total Cell Count: 157
[3]
  Population Apoptotic (%): 48%
  Population Fragmented Nuclei (%): 15%
  Population Healthy Nuclei (%): 65%
  Population Hoechst High Intensity Objects (%): 2%
  Population Membrane Permeable-Phenotype (%): 0%
  Population Mitochondria Different-Phenotype (%): 9%
  Population Mitotic Cells (%): 52%
  Population Normal (%): 97%
  Population Pyknosed Nuclei (%): 18%
  Population Tubulin-Different-Phenotype (%): 33%
  Total Cell Count: 136
[4]
  Population Apoptotic (%): 33%
  Population Fragmented Nuclei (%): 30%
  Population Healthy Nuclei (%): 48%
  Population Membrane Permeable-Phenotype (%): 4%
  Population Mitochondria Different-Phenotype (%): 3%
  Population Mitotic Cells (%): 66%
  Population Pyknosed Nuclei (%): 20%
  Population Tubulin-Different-Phenotype (%): 46%
  Total Cell Count: 134
[5]
  Population Apoptotic (%): 53%
  Population Fragmented Nuclei (%): 19%
  Population Healthy Nuclei (%): 66%
  Population Hoechst High Intensity Objects (%): 1%
  Population Membrane Permeable-Phenotype (%): 0%
  Population Mitochondria Different-Phenotype (%): 5%
  Population Mitotic Cells (%): 46%
  Population Normal (%): 98%
  Population Pyknosed Nuclei (%): 14%
  Population Tubulin-Different-Phenotype (%): 24%
  Total Cell Count: 107
[6]
  Population Apoptotic (%): 24%
  Population Fragmented Nuclei (%): 23%
  Population Healthy Nuclei (%): 57%
  Population Hoechst High Intensity Objects (%): 6%
  Population Membrane Permeable-Phenotype (%): 3%
  Population Mitochondria Different-Phenotype (%): 3%
  Population Mitotic Cells (%): 75%
  Population Normal (%): 93%
  Population Pyknosed Nuclei (%): 18%
  Population Tubulin-Different-Phenotype (%): 25%
  Total Cell Count: 166
[7]
  Population Apoptotic (%): 50%
  Population Fragmented Nuclei (%): 19%
  Population Healthy Nuclei (%): 64%
  Population Hoechst High Intensity Objects (%): 8%
  Population Membrane Permeable-Phenotype (%): 1%
  Population Mitochondria Different-Phenotype (%): 5%
  Population Mitotic Cells (%): 50%
  Population Normal (%): 91%
  Population Pyknosed Nuclei (%): 15%
  Population Tubulin-Different-Phenotype (%): 32%
  Total Cell Count: 123
[8]
  Population Apoptotic (%): 29%
  Population Fragmented Nuclei (%): 27%
  Population Healthy Nuclei (%): 50%
  Population Hoechst High Intensity Objects (%): 0%
  Population Membrane Permeable-Phenotype (%): 11%
  Population Mitochondria Different-Phenotype (%): 3%
  Population Mitotic Cells (%): 70%
  Population Normal (%): 99%
  Population Pyknosed Nuclei (%): 22%
  Population Tubulin-Different-Phenotype (%): 50%
[9]
  Population Apoptotic (%): 50%
  Population Fragmented Nuclei (%): 18%
  Population Healthy Nuclei (%): 70%
  Population Hoechst High Intensity Objects (%): 3%
  Population Membrane Permeable-Phenotype (%): 0%
  Population Mitochondria Different-Phenotype (%): 12%
  Population Mitotic Cells (%): 50%
  Population Normal (%): 96%
  Population Pyknosed Nuclei (%): 11%
  Population Tubulin-Different-Phenotype (%): 25%
  Total Cell Count: 109
[10]
  Population Apoptotic (%): 52%
  Population Fragmented Nuclei (%): 28%
  Population Healthy Nuclei (%): 56%
  Population Hoechst High Intensity Objects (%): 4%
  Population Membrane Permeable-Phenotype (%): 2%
  Population Mitochondria Different-Phenotype (%): 4%
  Population Mitotic Cells (%): 48%
  Population Normal (%): 95%
  Population Pyknosed Nuclei (%): 15%
  Population Tubulin-Different-Phenotype (%): 39%
  Total Cell Count: 172
[11]
  Population Apoptotic (%): 70%
  Population Fragmented Nuclei (%): 26%
  Population Healthy Nuclei (%): 59%
  Population Hoechst High Intensity Objects (%): 5%
  Population Membrane Permeable-Phenotype (%): 1%
  Population Mitochondria Different-Phenotype (%): 5%
  Population Mitotic Cells (%): 29%
  Population Normal (%): 94%
  Population Pyknosed Nuclei (%): 13%
  Population Tubulin-Different-Phenotype (%): 38%
  Total Cell Count: 129
[12]
  Population Apoptotic (%): 46%
  Population Fragmented Nuclei (%): 45%
  Population Healthy Nuclei (%): 42%
  Population Hoechst High Intensity Objects (%): 6%
  Population Membrane Permeable-Phenotype (%): 9%
  Population Mitochondria Different-Phenotype (%): 3%
  Population Mitotic Cells (%): 53%
  Population Normal (%): 93%
  Population Pyknosed Nuclei (%): 12%
  Population Tubulin-Different-Phenotype (%): 51%
  Total Cell Count: 130

From ChEMBL document CHEMBL5058577, “EUbOPEN Chemogenomics Library 2 (Multiplex)” (2022)
